≈ marks a conversion by molar mass, not a printed value.
Assays:
Type in all cases: functional
Aspergillus niger [1] = experiment: Antimicrobial activity against Aspergillus niger NCIM 596 at 200 ug/disk after 48 hrs by agar disc-diffusion method; conditions: NCIM 596, 48 h, read-out: DIZ
Method in brief: (§1)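 Agar disc diffusion with NCIM strains. Sterile 6 mm filter-paper discs were moistened with compound in DMSO at 100 or 200 per disc and placed on agar plates pre-inoculated with each organism. Plates were incubated at 37 °C. Growth-inhibition zone diameter was read at 24 h for bacteria and 48 h for fungi.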

Bacillus subtilis [2] = experiment: Antimicrobial activity against Bacillus subtilis NCIM 2063 at 100 ug/disk after 24 hrs by agar disc-diffusion method; conditions: NCIM 2063, 24 h, read-out: DIZ; method in brief: as §1
Fusarium solani [3] = experiment: Antimicrobial activity against Fusarium solani NCIM 1330 at 200 ug/disk after 48 hrs by agar disc-diffusion method; conditions: NCIM 1330, 48 h, read-out: DIZ; method in brief: as §1
Staphylococcus aureus [4] = experiment: Antimicrobial activity against Staphylococcus aureus NCIM 5021 at 100 ug/disk after 24 hrs by agar disc-diffusion method; conditions: NCIM 5021, 24 h, read-out: DIZ; method in brief: as §1
Curvularia lunata [5] = experiment: Antimicrobial activity against Curvularia lunata NCIM 716 at 100 ug/disk after 48 hrs by agar disc-diffusion method; conditions: NCIM 716, 48 h, read-out: DIZ; method in brief: as §1
Staphylococcus aureus [6] = experiment: Antimicrobial activity against Staphylococcus aureus NCIM 5021 at 200 ug/disk after 24 hrs by agar disc-diffusion method; conditions: NCIM 5021, 24 h, read-out: DIZ; method in brief: as §1
Proteus vulgaris [7] = experiment: Antimicrobial activity against Proteus vulgaris NCIM 2027 at 200 ug/disk after 24 hrs by agar disc-diffusion method; conditions: NCIM 2027, 24 h, read-out: DIZ
[8] = Antioxidant activity assessed as nitric oxide scavenging activity at 100 uM after 120 min by Griess assay
Method in brief: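 Sodium nitroprusside (5 mM) in phosphate buffer pH 7.4 was incubated with test compound dissolved in dioxane/methanol at 25 °C for 120 min. A solvent-only control was run in parallel. Aliquots were mixed 1:1 with Griess reagent (1% sulfanilamide, 0.1% N-naphthylethylenediamine dihydrochloride, 2% o-phosphoric acid in water).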

Bacillus subtilis [9] = experiment: Antimicrobial activity against Bacillus subtilis NCIM 2063 at 200 ug/disk after 24 hrs by agar disc-diffusion method; conditions: NCIM 2063, 24 h, read-out: DIZ; method in brief: as §1
Aspergillus niger [10] = experiment: Antimicrobial activity against Aspergillus niger NCIM 596 at 100 ug/disk after 48 hrs by agar disc-diffusion method; conditions: NCIM 596, 48 h, read-out: DIZ; method in brief: as §1
Proteus vulgaris [11] = experiment: Antimicrobial activity against Proteus vulgaris NCIM 2027 at 100 ug/disk after 24 hrs by agar disc-diffusion method; conditions: NCIM 2027, 24 h, read-out: DIZ
Curvularia lunata [12] = experiment: Antimicrobial activity against Curvularia lunata NCIM 716 at 200 ug/disk after 48 hrs by agar disc-diffusion method; conditions: NCIM 716, 48 h, read-out: DIZ; method in brief: as §1
Klebsiella pneumoniae [13] = experiment: Antimicrobial activity against Klebsiella pneumoniae NCIM 2957 at 100 ug/disk after 24 hrs by agar disc-diffusion method; conditions: NCIM 2957, 24 h, read-out: DIZ; method in brief: as §1
[14] = test system: Radical scavenging activity; experiment: Antioxidant activity assessed as DPPH free radical scavenging activity at 100 uM after 20 mins
Method in brief: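 Compound solutions were added to DPPH in dioxane/ethanol and kept at ambient temperature for 20 min, then absorbance was read at 517 nm. Percent inhibition = (A_control − A_sample)/A_control × 100, […].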

Fusarium solani [15] = experiment: Antimicrobial activity against Fusarium solani NCIM 1330 at 100 ug/disk after 48 hrs by agar disc-diffusion method; conditions: NCIM 1330, 48 h, read-out: DIZ; method in brief: as §1
Klebsiella pneumoniae [16] = experiment: Antimicrobial activity against Klebsiella pneumoniae NCIM 2957 at 200 ug/disk after 24 hrs by agar disc-diffusion method; conditions: NCIM 2957, 24 h, read-out: DIZ; method in brief: as §1
Aspergillus niger [17] = experiment: Antimicrobial activity against Aspergillus niger NCIM 596 after 48 hrs by microdilution susceptibility method; conditions: NCIM 596, 48 h
Method in brief: (§2)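 Broth microdilution MIC with NCIM strains. Compounds and the references (chloramphenicol, antibacterial; ketoconazole, antifungal) were dissolved in DMSO at 800 and diluted two-fold from 400 down to 6.25. Wells were inoculated with the microbial suspension and incubated at 36 °C, 24 h for bacteria and 48 h for fungi. MIC was the lowest concentration with no visible growth.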

Fusarium solani [18] = experiment: Antimicrobial activity against Fusarium solani NCIM 1330 after 48 hrs by microdilution susceptibility method; conditions: NCIM 1330, 48 h; method in brief: as §2
Curvularia lunata [19] = experiment: Antimicrobial activity against Curvularia lunata NCIM 716 after 48 hrs by microdilution susceptibility method; conditions: NCIM 716, 48 h; method in brief: as §2

Row | Structure (SMILES) | zone of inhibition at 200 µg/disc (Aspergillus niger [1]) [mm] | zone of inhibition at 100 µg/disc (Bacillus subtilis [2]) [mm] | zone of inhibition at 200 µg/disc (Fusarium solani [3]) [mm] | zone of inhibition at 100 µg/disc (Staphylococcus aureus [4]) [mm] | zone of inhibition at 100 µg/disc (Curvularia lunata [5]) [mm] | zone of inhibition at 200 µg/disc (Staphylococcus aureus [6]) [mm] | zone of inhibition at 200 µg/disc (Proteus vulgaris [7]) [mm] | Activity [8] [%] | zone of inhibition at 200 µg/disc (Bacillus subtilis [9]) [mm] | zone of inhibition at 100 µg/disc (Aspergillus niger [10]) [mm] | zone of inhibition at 100 µg/disc (Proteus vulgaris [11]) [mm] | zone of inhibition at 200 µg/disc (Curvularia lunata [12]) [mm] | zone of inhibition at 100 µg/disc (Klebsiella pneumoniae [13]) [mm] | Activity [14] [%] | zone of inhibition at 100 µg/disc (Fusarium solani [15]) [mm] | zone of inhibition at 200 µg/disc (Klebsiella pneumoniae [16]) [mm] | MIC (Aspergillus niger [17]) [µg/mL] | MIC (Fusarium solani [18]) [µg/mL] | MIC (Curvularia lunata [19]) [µg/mL]
1 | Cc1ccc(NS(=O)(=O)Cc2nnc(-c3ccc(C)cc3)o2)cc1 | 12 | 9 | 15 | 10 | 14 | 12 | 9 | 54.3 | 10 | 10 | 7 | 16 | 7 | 58.1 | 12 | 8 | – | – | –
2 | O=S(=O)(Cc1nnc(-c2ccccc2)s1)Nc1ccccc1 | 21 | 18 | 24 | 19 | 24 | 22 | 16 | 25.4 | 20 | 19 | 15 | 25 | 14 | 27.8 | 22 | 17 | – | – | –
3 | O=S(=O)(Cc1nnc(CS(=O)(=O)c2ccccc2)o1)Nc1ccccc1 | 17 | 12 | 16 | 13 | 16 | 14 | 14 | 66.8 | 15 | 14 | 12 | 20 | 11 | 64.7 | 13 | 12 | – | – | –
4 | O=S(=O)(Cc1nnc(-c2ccccc2)o1)Nc1ccccc1 | 16 | 9 | 13 | 10 | 13 | 13 | 8 | 63.5 | 11 | 12 | 6 | 15 | 7 | 62.3 | 11 | 9 | – | – | –
5 | CC(=O)N1CCN(c2ccc(OCC3COC(Cn4ccnc4)(c4ccc(Cl)cc4Cl)O3)cc2)CC1 (centres undefined) [KETOCONAZOLE] | 39 | – | 42 | – | 41 | – | – | – | – | 36 | – | 44 | – | – | 38 | – | 6.25 (≈ 11.8 µM) | 12.5 (≈ 23.5 µM) | 6.25 (≈ 11.8 µM)
6 | Cc1ccc(NS(=O)(=O)Cc2nnc(CS(=O)(=O)c3ccc(C)cc3)o2)cc1 | 15 | 11 | 18 | 12 | 15 | 15 | 12 | 57.2 | 13 | 13 | 10 | 17 | 10 | 58.6 | 14 | 12 | – | – | –
7 | O=S(=O)(Cc1nnc(CS(=O)(=O)c2ccc(Cl)cc2)o1)Nc1ccc(Cl)cc1 | 18 | 12 | 19 | 13 | 14 | 15 | 14 | 69.4 | 14 | 16 | 13 | 18 | 11 | 71 | 17 | 13 | – | – | –
8 | O=S(=O)(Cc1nnc(-c2ccc(Cl)cc2)o1)Nc1ccc(Cl)cc1 | 13 | 11 | 16 | 12 | 13 | 14 | 11 | 70.5 | 13 | 11 | 10 | 15 | 9 | 69.6 | 14 | 10 | – | – | –
9 | O=C1O[C@H]([C@@H](O)CO)C(O)=C1O | – | – | – | – | – | – | – | 96.9 | – | – | – | – | – | 95.4 | – | – | – | – | –
10 | Cc1ccc(NS(=O)(=O)Cc2nnc(-c3ccc(C)cc3)s2)cc1 | 18 | 22 | 22 | 20 | 21 | 23 | 15 | 29.4 | 24 | 17 | 13 | 24 | 18 | 32.3 | 19 | 19 | – | – | –
